MEKK2wt PB1 HTS – raises or lowers MEK5 binding to wildtype human MEKK2 PB1 domain. Q9Y2U5. bead flow cytometry, Alexa488-MEK5 binding to MEKK2 WT; actives lie on both sides. binding response (% of control), % at 10 µM. 290,000 tested, 1.1% active. AID 1531; in the data active = binding response below about 67% or above about 130%
MEKK2mut PB1 HTS – signal of MEK5 binding to mutant human MEKK2 PB1 domain; 290,000 tested, 0.35% active; bead flow cytometry, Alexa488-MEK5 binding to MEKK2 mutant; AID 1530; percent response, % at 10 µM; in the data active = percent response above about 24%, passing the limit was not always enough
MEKK3 PB1 HTS – raises or lowers MEK5 binding to the human MEKK3 PB1 domain | 290,000 tested, 1.4% active | bead-based flow cytometry, Alexa488-MEK5 binding to MEKK3; actives lie on both sides; 0 = blocked by unlabeled MEK5, 100 = vehicle | Q99759 | binding response (% of control), % at 10 µM;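 active = binding response more than 3 SD above or below the average of its plate-row segment, actives on both sides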;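 also: Alexa488 bead fluorescence after subtracting the streptavidin-only scavenger bead signal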
Target sequence (Q99759 whole entry, looked up, the tested form may be a part): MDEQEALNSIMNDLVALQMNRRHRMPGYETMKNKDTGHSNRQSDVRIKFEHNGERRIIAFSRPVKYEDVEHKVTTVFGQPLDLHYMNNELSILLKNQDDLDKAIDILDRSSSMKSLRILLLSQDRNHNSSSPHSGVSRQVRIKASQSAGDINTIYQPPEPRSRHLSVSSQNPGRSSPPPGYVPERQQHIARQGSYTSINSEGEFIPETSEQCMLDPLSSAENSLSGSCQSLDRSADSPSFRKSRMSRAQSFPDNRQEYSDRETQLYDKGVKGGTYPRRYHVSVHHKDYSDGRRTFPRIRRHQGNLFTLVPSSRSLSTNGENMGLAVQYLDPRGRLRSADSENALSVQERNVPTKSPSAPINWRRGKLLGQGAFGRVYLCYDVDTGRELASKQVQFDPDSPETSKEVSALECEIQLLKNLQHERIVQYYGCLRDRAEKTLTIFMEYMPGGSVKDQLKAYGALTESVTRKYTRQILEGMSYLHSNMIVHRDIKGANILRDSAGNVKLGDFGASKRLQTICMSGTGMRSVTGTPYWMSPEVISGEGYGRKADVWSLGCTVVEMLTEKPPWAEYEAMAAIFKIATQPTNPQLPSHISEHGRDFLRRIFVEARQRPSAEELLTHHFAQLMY
Arrestin-AP2 inh – blocks beta-arrestin peptide binding to AP2 adaptin | 340,000 tested, 0.31% active | AID 504490 | inhibition, % at 10 µM | FITC-arrestin peptide / GST-AP2 beads, flow cytometry; AP2 beta2 appendage carries R879A mutation;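 active = inhibition above a set limit, near 3 SD of compounds lacking own fluorescence, cut at about 54% in these data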;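 also: plate controls were DMSO wells for no effect and 5 µM unlabelled arrestin peptide for full effect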
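Material – GST-tagged AP2 beta2-adaptin appendage (R879A) on 4 µm glutathione beads · Probe or stimulus – fluorescein-tagged arrestin peptide at 50 nM final · Timing – 12 min plus 1 h, RT · Detection – bead flow cytometry, FITC channel · Read-out basis – inhibition as reduced fluorescein signal on beads, percent · Medium – PBS plus Tween 20 (0.05%) and BSA (0.1%)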
MEKK2wt confirm – raises or lowers MEK5 binding to wildtype human MEKK2, retest; shares compounds with MEKK3 PB1 HTS; bead flow cytometry, Alexa488-MEK5 binding to MEKK2 WT; actives lie on both sides; binding response (% of control), % at 10 µM; 5,900 tested, 2.4% active; AID 1892; in the data active = binding response below about 16% or above about 210%; inactive = in between
MEKK2mut confirm – signal of MEK5 binding to mutant human MEKK2, retest; bead flow cytometry, Alexa488-MEK5 binding to MEKK2 mutant; shares compounds with MEKK3 PB1 HTS; 5,900 tested, 2% active; percent response, % at 10 µM; in the data active = percent response mostly above about 71%, no sharp cut-off; inactive = mostly below about 38%;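 also: higher means compound restores mutant binding toward wildtype level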
MEKK3 confirm – confirmation of inhibitors of MEK5 binding to human MEKK3; shares compounds with MEKK3 PB1 HTS; bead flow cytometry, Alexa488-MEK5 binding to MEKK3; hits give low values; binding response (% of control), % at 10 µM; 5,900 tested, 1.8% active;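 active = binding response below 72% of control, or above a set upper limit, though filed actives all read lower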;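 also: 100% = DMSO only wells and 0% = binding blocked by excess unlabeled MEK5; lower values mean stronger disruption of MEK5 binding to MEKK3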
Numbers without * were called inactive; · = not tested or not shown; ! = a repeat was not active; [ ] = another dose, or the depositor's remark. Shown are actives, neighbours in structure and some others; about 2.3% of the full set was active somewhere.

SMILES	MEKK2wt PB1 HTS	MEKK2mut PB1 HTS	MEKK3 PB1 HTS	Arrestin-AP2 inh	MEKK2wt confirm	MEKK2mut confirm	MEKK3 confirm
CC[C@@H](CO)NC(=O)[C@@H]1C=C2c3cccc4c3c(cn4C)C[C@H]2N(C)C1	38.0*![inhibitor]	7.0	66.0*![inhibitor]	2.1	109.0	7.0	104.0
O=C(c1cc(C(=O)NCc2ccc(Cl)cc2)c(=O)n(Cc2ccc(Cl)cc2)c1)c1cc(F)ccc1O	107.0	0.0	134.0*	-10.2	97.0	-9.0	103.0
CC(=NCCCn1ccnc1)c1c(O)n(C2CCCCC2)c(=O)[nH]c1=O	113.0	23.0	132.0*	-15.3	103.0	-2.0	106.0
C[n+]1c(-c2ccccc2)cc(CCCCc2cc(-c3ccccc3)[n+](C)c(-c3ccccc3)c2)cc1-c1ccccc1	9.0*[inhibitor]	56.0*	108.0	2.6	·	·	·
CC(=O)N1CC(=O)Nc2ccc(Cl)cc2C1c1ccccc1 (centres undefined)	102.0	-2.0	96.0	4.5	·	·	·
CCn1c(=O)cc(SCC(=O)N2CCC3(CC2)OCCO3)c2ccccc21	108.0	6.0	108.0	11.4	·	·	·
CCC(C)N1C(=O)/C(=C\c2ccc(N3CCCCCC3)cc2)C(=O)NC1=S (centres undefined)	64.0	51.0*	88.0	-4.6	·	·	·
CCC(C)N1C(=O)/C(=C\c2cnc(N(C)C)nc2)C(=O)NC1=S (centres undefined)	96.0	-1.0	101.0	20.5	·	·	·
COC(=O)C1=CO[C@@H](C)[C@H]2CN3CC[C@]4(C(=O)Nc5ccccc54)[C@@H]3C[C@H]12	-8.0*	-4.0	95.0	29.0	·	·	·
CCCCCCCCCOc1ccc2[nH]cc(CCN)c2c1	252.0*	34.0*	114.0	·	·	·	·
CC1=CC(=O)OC2CC3OC4C[C@@H](C)C5OC6CC7O[C@]8(C)C/C=C\C9OC%10CC%11OC(CC(C)C%12OCCO%12)CC(O)[C@]%11(C)OC%10CC9OC8C[C@]7(C)O[C@]6(C)CCC5OC4C[C@]3(C)OC12 (some centres undefined)	·	·	·	-5.5	·	·	·
CCCCC(=O)N/N=C/c1c(O)n(CC)c(=S)[nH]c1=O	1.0*[inhibitor]	-1.0	2.0*[inhibitor]	4.1	100.0	-1.0	103.0
CC1=CC2OC3CC4OC(=O)C=CC=CC(=O)OCCC(C)C(O)C(=O)OCC2(CC1)C4(C)C31CO1 (centres undefined)	·	·	·	-14.6	·	·	·
CC(N)Cc1c[nH]c2ccc(O)cc12 (centres undefined)	·	·	·	5.5	·	·	·
CCN(CC)c1ccc(/C=N/c2sc3c(c2C#N)C2CCN3CC2)c(O)c1	96.0	92.0*	109.0	-2.7	84.0	-22.0	93.0
COc1ccc(-c2cc(-c3ccccc3)[n+](C)c(-c3ccccc3)c2)cc1	99.0	-1.0	103.0	0.9	·	·	·
COC(=O)C1=C(c2cc3ccccc3s2)C[C@@H]2CC[C@H]1N2C(=O)NCc1ccc(F)cc1	99.0	2.0	104.0	-1.0	·	·	·
COc1ccc2[nH]cc(CCN)c2c1	152.0*	14.0	91.0	1.9	111.0	12.0	99.0
Cc1[nH]c2ccc(OCc3ccccc3)cc2c1CCN	162.0*	18.0	110.0	-9.4	133.0	14.0	105.0
CCC(C)N1C(=O)/C(=C\c2cc3c4c(c2)CCCN4CCC3)C(=O)NC1=S (centres undefined)	6.0*[inhibitor]	-5.0	76.0	-20.1	58.0	-24.0	87.0
C=C1C[C@]2(O)[C@@]3(C)CCC(=O)C(C)(C)C3=C(O)C(=O)[C@@]2(C)[C@@H]2C(=O)O[C@@](C)(C(=O)OC)C(=O)[C@@]12C	102.0	3.0	105.0	10.3	·	·	·
CC/C(=N\N1CCCCCC1)c1c(O)n(-c2ccc(C)cc2)c(=O)[nH]c1=O	99.0	13.0	102.0	10.7	·	·	·
CCCCCCn1c(O)c(C=Nc2ccccc2N2CCOCC2)c(=O)[nH]c1=S	29.0*	24.0	101.0	3.4	·	·	·
N#CC(C#N)=C(C#N)c1ccc(Nc2ccccc2)cc1	93.0	1.0	95.0	-6.9	·	·	·

High-throughput results (PubChem BioAssay)
